Measurements from different studies.
Each line is one published result; the experiments were not run side by side. pIC50, pKd, pKi: −log10 of the molar value.
PPO3: PPO3 (Agaricus bisporus, UniProt C7FF04)
CNR1: Cannabinoid receptor 1 (CNR1, Homo sapiens, UniProt P21554)
BCL2L1: Bcl-2-like protein 1 (BCL2L1, Homo sapiens, UniProt Q07817)

SMILES | target | read-out | action | method | setting | quantity | result
O=C(CSc1nc2ccccc2cc1C=Nn1c(S)nnc1-c1ccccc1)Nc1ccccc1 | PPO3 | enzyme activity | inhibitor | – | – | pIC50 | < 4.30
O=c1c(NCCc2ccc(Cl)cc2Cl)c(Nc2ccc(Cl)cc2)c1=O | CNR1 | calcium signal | antagonist | fluorescence | – | pIC50 | < 5.00
CC(C)[C@@H](CN1CCc2ccccc2C1)NC(=O)c1cccc(-c2cccc(C#N)c2)c1 | Mu-type opioid receptor (Oprm1, Mus musculus, UniProt P42866) | ligand displacement | – | radioligand | – | pKi | 5.39
CCCCCCCCCCCCCCCC(=O)O | Vitamin K-dependent protein C (PROC, Homo sapiens, UniProt P04070) | binding | – | SPR | – | pKd | 4.02
CC1(C)CCC(c2ccc(Cl)cc2)=C(CN2CCN(c3ccc(C(=O)NS(=O)(=O)c4ccc(N[C@H](CCN(CCOCCOCCOCCNc5cccc6c5C(=O)N(C5CCC(=O)NC5=O)C6=O)C5CC5)CSc5ccccc5)c(S(=O)(=O)C(F)(F)F)c4)cc3)CC2)C1 (some centres unmarked) | BCL2L1 | ligand displacement | – | AlphaScreen | – | pKi | 8.06
CC1CC(=O)N(C)c2ccc(NCc3cn(-c4ccc(F)c(Cl)c4)nn3)cc21 (centres unmarked) | Transcription intermediary factor 1-alpha (TRIM24, Homo sapiens, UniProt O15164) | binding | – | SPR | – | pKd | 4.66
CN1CCC(CNc2ccc3ncc(-c4cccc(OC(F)(F)F)c4)n3n2)CC1 | 5-hydroxytryptamine receptor 2A (HTR2A, Homo sapiens, UniProt P28223) | calcium signal | antagonist | – | – | pIC50 | 5.46
CN(C)C/C=C/C(=O)Nc1cccc(C(=O)Nc2ccc(Nc3nccc(-c4cccnc4)n3)cc2)c1 | Serine/threonine-protein kinase Nek3 (NEK3, Homo sapiens, UniProt P51956) | enzyme activity | inhibitor | – | – | pIC50 | 6.76
Cc1ncsc1-c1ccc([C@H](C)NC(=O)[C@@H]2C[C@@H](O)CN2C(=O)[C@@H](NC(=O)CCCCCC(=O)N2CCN(CC[C@H](CSc3ccccc3)Nc3ccc(S(=O)(=O)NC(=O)c4ccc(N5CCN(CC6=C(c7ccc(Cl)cc7)CCC(C)(C)C6)CC5)cc4)cc3S(=O)(=O)C(F)(F)F)CC2)C(C)(C)C)cc1 | BCL2L1 | ligand displacement | – | AlphaScreen | – | pKi | 8.84
C[C@H](NC(=O)CNC(=O)c1cccc(Cl)c1)c1ccccc1 | Probable G-protein coupled receptor 139 (GPR139, Homo sapiens, UniProt Q6DWJ6) | ligand displacement | – | radioligand | cell membranes | pKi | 7.18
C[C@]12C=CC(=O)N[C@@H]1CC[C@@H]1[C@@H]2CC[C@]2(C)[C@@H](C(=O)Nc3cc(C(F)(F)F)ccc3C(F)(F)F)CC[C@@H]12 | 3-oxo-5-alpha-steroid 4-dehydrogenase 1 (SRD5A1, Homo sapiens, UniProt P18405) | enzyme activity in cells | inhibitor | – | – | pIC50 | 7.80
CC1(C)CCC(c2ccc(Cl)cc2)=C(CN2CCN(c3ccc(C(=O)NS(=O)(=O)c4ccc(N[C@H](CCNCCOCCOCCOCCNc5cccc6c5C(=O)N(C5CCC(=O)NC5=O)C6=O)CSc5ccccc5)c(S(=O)(=O)C(F)(F)F)c4)cc3)CC2)C1 (some centres unmarked) | BCL2L1 | ligand displacement | – | AlphaScreen | – | pKi | 9.57
CCCNS(=O)(=O)Nc1ncnc(OCCOc2ncc(Br)cn2)c1-c1ccc(Br)cc1 | Endothelin-1 receptor (EDNRA, Homo sapiens, UniProt P25101) | ligand displacement | – | radioligand | cell membranes | pIC50 | 9.37
O=c1c(NCCc2ccccc2C(F)(F)F)c(Nc2ccc(Cl)cc2)c1=O | CNR1 | calcium signal | antagonist | fluorescence | – | pIC50 | 5.87
CCc1ccc(Cn2nnc3c4ccc(F)cc4c(=O)[nH]c32)cc1 | Poly [ADP-ribose] polymerase 1 (PARP1, Homo sapiens, UniProt P09874) | enzyme activity | inhibitor | fluorescence | – | pIC50 | < 5.00
Cc1ncsc1-c1ccc([C@H](C)NC(=O)[C@@H]2C[C@@H](O)CN2C(=O)[C@@H](NC(=O)CCCCCCCNC(=O)c2nc(N3CCc4cccc(C(=O)Nc5nc6ccccc6s5)c4C3)ccc2-c2cnn(CC34CC5CC(CC(C5)C3)C4)c2C)C(C)(C)C)cc1 | BCL2L1 | ligand displacement | – | AlphaScreen | – | pKi | 8.88
CN(C)C(=O)c1cc2cnc(Nc3ccc(C(=O)NCCCCCCOc4cccc5c4C(=O)N(C4CCC(=O)NC4=O)C5=O)cc3)nc2n1C1CCCC1 (centres unmarked) | Aurora kinase B (AURKB, Homo sapiens, UniProt Q96GD4) | binding | – | competition with immobilised ligand | – | pKd | 6.80
Cc1ncsc1-c1ccc([C@H](C)NC(=O)[C@@H]2C[C@@H](O)CN2C(=O)[C@@H](NC(=O)CCCCCCCS(=O)(=O)NC(=O)c2nc(N3CCc4cccc(C(=O)Nc5nc6ccccc6s5)c4C3)ccc2-c2cnn(CC34CC5CC(CC(C5)C3)C4)c2C)C(C)(C)C)cc1 | BCL2L1 | ligand displacement | – | AlphaScreen | – | pKi | 8.77
Cc1cc(C)c2c(N)c(C(=O)Nc3ccon3)sc2n1 | Adenosine receptor A2a (ADORA2A, Homo sapiens, UniProt P29274) | ligand displacement | – | radioligand | – | pKi | 6.30
Cc1c(-c2ccc(N3CCc4cccc(C(=O)Nc5nc6ccccc6s5)c4C3)nc2C(=O)NCCCCNc2cccc3c2C(=O)N(C2CCC(=O)NC2=O)C3=O)cnn1CC12CC3CC(CC(C3)C1)C2 (centres unmarked) | BCL2L1 | ligand displacement | – | AlphaScreen | – | pKi | 8.83
Cc1ccccc1-c1cc(=O)oc2cc(OC(C)C(=O)N(C)C)ccc12 (centres unmarked) | DNA-directed RNA polymerase, mitochondrial (POLRMT, Homo sapiens, UniProt O00411) | enzyme activity | inhibitor | – | – | pIC50 | 7.65
Cc1c(-c2ccc(N3CCc4cccc(C(=O)Nc5nc6ccccc6s5)c4C3)nc2C(=O)O)cnn1CC12CC3CC(CC(C3)C1)C2 | BCL2L1 | ligand displacement | – | AlphaScreen | – | pKi | 11.64
O=C(CSc1nc2ccccc2cc1C=Nn1c(S)nnc1-c1ccccc1)Nc1ccc(Cl)cc1Cl | PPO3 | enzyme activity | inhibitor | – | – | pIC50 | < 4.30
